The source made the active and inactive calls. No cut-off for these calls is given here.
Experiments:
HT-1080 = assay: Antimetastatic activity against luciferase-tagged human HT1080 cells xenografted in NOD.Cg-Prkdc-IL2rg<tm1Wjl>SzJAusb mouse assessed as inhibition of late-stage lung metastasis at 7.5 mg/kg/day, ip administered […] measured day 21; assay type: functional; settings: HT-1080, ip
Summary of the method: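 2.5 × 10^5 luciferase-tagged HT-1080 cells in PBS given by lateral tail vein on day 0. Daily ip dosing at 7.5 mg/kg from day -1 to day 20 (vehicle 50 mM acetate pH 5.5, 7.5% DMSO, 0.75% Tween80). Lungs harvested at day 21, homogenized, and tumour burden measured by luciferase assay. n = 4–6; one-way ANOVA with Dunnett's test.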

Homo sapiens [1] = assay: Antitumor activity against human AsPC1 cells xenografted in BALB/c nu/nu mouse co-implanted with human PSC assessed as reduction in tumor volume at 10 mg/kg/day, ip measured after 28 days post first dose; assay type: functional, organism-based
Summary of the method: (§1)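 Orthotopic AsPC-1 plus human stellate cell co-implant (1×10^6 each) in the pancreatic tail of female nude BALB/c nu/nu mice. From day 7, dosed for 4 weeks (n = 4/group) with 10 mg/kg/day ip in acetate pH 5.5/DMSO/Kolliphor vehicle, or gemcitabine 75 mg/kg gavage twice weekly. Tumors resected at 4 weeks after first injection and measured with calipers by two observers. Volume = 1/2(length×breadth×width). Mean ± SEM.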

Homo sapiens [2] = assay: Antimetastatic activity against human PSC xenografted in BALB/c nu/nu mouse co-implanted with human AsPC1 cells assessed as reduction in metastasis lesions in liver at 10 mg/kg/day, ip measured after 28 days post first dose by microscopic analysis; assay type: functional, organism-based
Summary of the method: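 Female athymic BALB/c nu/nu mice, 6–8 weeks old. 1×10^6 AsPC-1 and 1×10^6 human pancreatic stellate cells in 50 µL PBS injected into the pancreatic tail. Treatment randomized on day 7 (n = 4/group) for 4 weeks: 10 mg/kg/day ip in 50 mM sodium acetate pH 5.5/10% DMSO/1% Kolliphor HS-15, or gemcitabine 75 mg/kg by oral gavage twice weekly, or vehicle. At kill, liver scored for visible macrometastases, fixed in formalin, and 4 µm sections stained with H&E. Chi-square test.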

Plasma kallikrein = Plasma kallikrein (Homo sapiens, UniProt P03952); assay: Inhibition of plasma kallikrein (unknown origin) at 10 nM to 33.3 uM after 30 mins by gel-based ABPP assay
Plasma kallikrein, sequence (P03952 20-390 limits assumed): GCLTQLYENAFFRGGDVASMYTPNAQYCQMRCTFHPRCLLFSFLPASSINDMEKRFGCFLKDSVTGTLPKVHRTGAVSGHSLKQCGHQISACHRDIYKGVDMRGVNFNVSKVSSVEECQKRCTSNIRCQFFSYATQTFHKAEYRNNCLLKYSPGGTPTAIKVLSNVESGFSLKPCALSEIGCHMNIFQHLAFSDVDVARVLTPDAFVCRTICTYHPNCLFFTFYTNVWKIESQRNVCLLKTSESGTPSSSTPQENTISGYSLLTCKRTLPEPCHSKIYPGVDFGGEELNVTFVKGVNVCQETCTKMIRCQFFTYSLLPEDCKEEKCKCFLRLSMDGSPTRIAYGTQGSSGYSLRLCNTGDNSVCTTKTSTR
Plasma kallikrein, sequence (P03952 391-638 limits assumed): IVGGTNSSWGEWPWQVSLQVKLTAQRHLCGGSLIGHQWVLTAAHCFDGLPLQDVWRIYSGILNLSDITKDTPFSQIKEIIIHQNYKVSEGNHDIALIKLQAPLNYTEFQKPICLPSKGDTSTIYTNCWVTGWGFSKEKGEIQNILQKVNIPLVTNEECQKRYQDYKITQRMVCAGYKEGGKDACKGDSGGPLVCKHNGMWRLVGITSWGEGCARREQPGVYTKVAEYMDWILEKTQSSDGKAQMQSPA

Homo sapiens [3] = assay: Antitumor activity against human PSC xenografted in BALB/c nu/nu mouse co-implanted with human AsPC1 cells assessed as reduction in tumor volume at 10 mg/kg/day, ip measured after 28 days post first dose; assay type: functional, organism-based; summary of the method: as §1
[4] = target: T1, Epithelial sodium channel subunit alpha (Homo sapiens, UniProt P37088); assay: Inhibition of S-3969-stimulated recombinant human ENaC alpha subunit expressed in HEK293 cells at 10 uM preincubated for 5 mins followed by S-3969 stimulation by FLIPR assay; assay type: cell-based; settings: hek293, 10 µM
T1 sequence (P37088 whole entry): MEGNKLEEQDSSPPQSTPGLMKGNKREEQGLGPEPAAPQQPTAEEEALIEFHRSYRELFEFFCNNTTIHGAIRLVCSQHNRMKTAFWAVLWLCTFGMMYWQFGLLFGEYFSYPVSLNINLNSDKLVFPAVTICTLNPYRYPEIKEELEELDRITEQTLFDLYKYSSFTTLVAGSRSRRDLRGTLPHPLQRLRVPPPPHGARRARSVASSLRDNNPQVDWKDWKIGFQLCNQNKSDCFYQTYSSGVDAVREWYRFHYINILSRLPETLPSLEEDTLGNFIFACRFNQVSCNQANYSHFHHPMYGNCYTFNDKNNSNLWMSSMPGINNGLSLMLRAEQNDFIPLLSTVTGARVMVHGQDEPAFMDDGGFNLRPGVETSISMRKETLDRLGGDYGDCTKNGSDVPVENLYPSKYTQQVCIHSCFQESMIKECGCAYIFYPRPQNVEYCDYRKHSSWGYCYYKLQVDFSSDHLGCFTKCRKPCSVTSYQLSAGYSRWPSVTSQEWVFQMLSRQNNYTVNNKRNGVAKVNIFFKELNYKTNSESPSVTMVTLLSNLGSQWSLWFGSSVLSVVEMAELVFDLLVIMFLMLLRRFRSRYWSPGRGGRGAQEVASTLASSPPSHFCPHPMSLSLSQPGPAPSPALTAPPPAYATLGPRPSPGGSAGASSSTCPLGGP
Summary of the method: (§2)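 HEK-293 cells transfected with human ENaC α, β and γ cDNA together, plated at 20 000 cells/well, incubated overnight at 37 °C. Loaded with membrane-potential red dye for 30 min at 37 °C. Compound preincubated 5 min in HEPES-buffered salt solution (pH 7.4, 0.3% DMSO), then stimulated with 1 µM S-3969, read on FLIPR. Signal normalized to agonist alone (100%) and agonist plus 30 µM benzamil (0%). n = 4 wells.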

[5] = target: T2, Epithelial sodium channel subunit gamma (Homo sapiens, UniProt P51170); assay: Inhibition of S-3969-stimulated recombinant human ENaC gamma subunit expressed in HEK293 cells at 10 uM preincubated for 5 mins followed by S-3969 stimulation by FLIPR assay; assay type: cell-based; settings: hek293, 10 µM; summary of the method: as §2
T2 sequence (P51170 whole entry): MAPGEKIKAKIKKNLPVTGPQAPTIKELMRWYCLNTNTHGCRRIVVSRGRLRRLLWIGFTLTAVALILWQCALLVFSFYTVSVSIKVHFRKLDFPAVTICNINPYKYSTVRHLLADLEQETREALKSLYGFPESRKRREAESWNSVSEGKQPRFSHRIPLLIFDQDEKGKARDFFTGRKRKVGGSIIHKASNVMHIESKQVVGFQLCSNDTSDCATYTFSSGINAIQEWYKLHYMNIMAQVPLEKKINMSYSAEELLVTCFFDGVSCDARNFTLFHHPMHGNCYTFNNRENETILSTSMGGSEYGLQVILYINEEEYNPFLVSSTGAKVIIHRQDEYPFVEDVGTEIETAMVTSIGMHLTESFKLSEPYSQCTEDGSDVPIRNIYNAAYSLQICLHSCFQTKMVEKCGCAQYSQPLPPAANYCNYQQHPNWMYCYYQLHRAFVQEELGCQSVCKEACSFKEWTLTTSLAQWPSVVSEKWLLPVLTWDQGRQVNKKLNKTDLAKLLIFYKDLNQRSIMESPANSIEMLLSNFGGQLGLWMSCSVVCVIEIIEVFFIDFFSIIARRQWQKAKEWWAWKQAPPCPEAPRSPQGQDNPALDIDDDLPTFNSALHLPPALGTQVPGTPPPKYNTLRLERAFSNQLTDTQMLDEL

Trypsin = Trypsin (Homo sapiens, UniProt P07477+P07478+P35030); assay: Inhibition of trypsin (unknown origin) using chromogenic H-D-Ile-L-Pro-L-Arg-p-nitoraniline as substrate by […]; assay type: protein assay

| Structure (SMILES) | inhibition in vivo at 7.5 mg/kg/day (HT-1080) | Activity (Homo sapiens [1]) | Activity (Homo sapiens [2]) | inhibition (Plasma kallikrein) | Activity (Homo sapiens [3]) | inhibition (INH) [4] | inhibition (INH) [5] | IC50 (Trypsin) |
| --- | --- | --- | --- | --- | --- | --- | --- | --- |
| COc1ncc(-c2nc(C(=O)NC(=N)N)c(N)nc2N2CCCCCC2)cn1 | 33% | Active | Active | Active | Active | – | – | – |
| N=C(N)NC(=O)c1nc(Cl)c(N2CCCCCC2)nc1N [N,N-HEXAMETHYLENEAMILORIDE] | – | – | – | – | – | Not Active | Not Active | > 10 µM |
| N=C(N)NC(=O)c1nc(-c2cc3ccccc3o2)c(N2CCCCCC2)nc1N | 21% | Active | Active | Active | Active | Not Active | Not Active | > 10 µM |

From ChEMBL document CHEMBL4196166 (J Med Chem, 2018)
